High-throughput results (PubChem BioAssay)
Biofilm kill mix: clotrimazole potentiators killing C. albicans biofilm, primary screen, 4-compound mixtures | C. albicans biofilm persisters + clotrimazole, fluorescence viability; primary screen in compound mixtures of four per well | AID 1242, 2008 | inhibition, % at 7.6 µM | 0.02% of 120,000 active;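 active = inhibition above 30.3% in the primary screen of four-compound pools, then above 30% when the compound was retested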;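 note: compounds exposed to preformed 24 h biofilms for 48 h; 0% = untreated biofilm control and 100% = clotrimazole plus chlorhexidine kill blank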
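Assay system: C. albicans biofilms / Medium: RPMI/MOPS medium, pH 7.0 / Schedule: biofilm formation 24 h, compound exposure 48 h, 37 °C / Measured by: Alamar Blue fluorescence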
Hck-Nef inh: inhibitors of Nef-activated human Hck kinase, primary screen, biochemical, Z-Lyte FRET, 384-well, Hck-YEEI; inhibition, % at 20 µM; Recombinant Hck-YEEI plus Nef, Z-Lyte FRET kinase assay; Tyrosine-protein kinase HCK (Homo sapiens), P08631; 0.68% of 220,000 active; AID 463187, 2010;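 active = Hck-Nef kinase inhibition above about 50%, limit read from the data; inactive = inhibition below that limit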;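 note: 0% = DMSO with Hck plus Nef and 100% = Hck alone without Nef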
Target sequence (P08631 whole entry, looked up): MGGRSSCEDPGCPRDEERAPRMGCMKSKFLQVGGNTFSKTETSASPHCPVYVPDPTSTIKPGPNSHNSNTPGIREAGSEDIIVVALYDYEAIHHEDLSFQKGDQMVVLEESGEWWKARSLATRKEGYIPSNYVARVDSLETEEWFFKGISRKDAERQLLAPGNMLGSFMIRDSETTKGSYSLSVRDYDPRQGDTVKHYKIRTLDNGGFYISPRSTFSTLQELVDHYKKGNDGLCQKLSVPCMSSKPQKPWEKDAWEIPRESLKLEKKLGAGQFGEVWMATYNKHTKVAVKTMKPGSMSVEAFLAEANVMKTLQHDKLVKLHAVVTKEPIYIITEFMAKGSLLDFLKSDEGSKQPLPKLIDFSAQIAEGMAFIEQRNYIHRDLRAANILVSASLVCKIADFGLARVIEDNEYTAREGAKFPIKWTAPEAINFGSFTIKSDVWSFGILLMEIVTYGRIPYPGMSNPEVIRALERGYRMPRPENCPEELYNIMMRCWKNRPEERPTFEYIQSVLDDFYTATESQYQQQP
14-3-3 Bad PPI: inhibitors of 14-3-3 zeta/Bad binding, primary screen, biochemical, TR-FRET, bovine 14-3-3 zeta. TR-FRET 14-3-3zeta/Dy647-pBad peptide displacement, 1 h. inhibition, % at 21.7 µM. 0.71% of 220,000 active. 14-3-3 protein zeta/delta (Bos taurus), P63103;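 active = inhibition above about 70%, limit read from the data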;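 note: 0% = full 14-3-3 plus peptide FRET controls and 100% = background without 14-3-3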
PERK inhibitor: block of dimerizer-induced PERK translation repression, primary screen, PERK inhibitor project, CHO PERK-DD cells, SEAP luminescence, HTS. CHO PERK-DD fusion, SEAP luminescence translation reporter. inhibition, % at 5.6 µM. 0.17% of 220,000 active;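 active = inhibition above the mean inhibition of all tested compounds plus 3 SD, set separately per screening campaign, cut at about 2.9% in these data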;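 note: PERK kinase domain activated by AP20187 dimerizer at 100 nM; 0% = DMSO with dimerizer and 100% = rapamycin at 8.4 µM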
eIF4E-4G inh: eIF4E–eIF4G protein interaction inhibitors, primary screen, biochemical, uHTS, TR-FRET, eIF4GI fragment; Eukaryotic translation initiation factor 4E (Mus musculus) + Eukaryotic translation …; TR-FRET eIF4E-eIF4GI(517-606) binding, 2 h; inhibition, % at 21.7 µM; 0.37% of 220,000 active; AID 782, 2007;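 active = inhibition above about 30%, limit read from the data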;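 note: 0% = full FRET control wells and 100% = background wells lacking eIF4GI fragment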
p97 inhibitor: inhibitors of human p97 ATPase, primary screen, biochemical; recombinant p97 ATPase, Kinase-Glo ATP luminescence, 3 h; inhibition, % at 8 µM; 0.42% of 220,000 active; AID 1481, 2009; in the data active = inhibition above about 15%;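 note: 0% = DMSO vehicle and 100% = wells lacking enzyme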
Hck-Nef confirm: retest of Hck:Nef kinase inhibitor hits, confirmation, biochemical, Z-Lyte FRET, 384-well, p-Tyr peptide counterscreen | calls only at 10 µM | 28% of 1,300 active | AID 463188, 2010 | shares compounds with Hck-Nef inh | Recombinant Hck-YEEI:Nef, Z-Lyte FRET kinase assay;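 active = average inhibition of at least 50%, with Z-scores no higher than 3 in both the phospho-tyrosine peptide and fluorescence counterscreens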
* = called active by the depositor; i = inactive; . = no result shown; + = active, no number; [ ] = another dose, or the depositor's remark. Sampled rows, rich in hits. Any-hit rate of the full collection: about 2.2%.

SMILES | Biofilm kill mix | Hck-Nef inh | 14-3-3 Bad PPI | PERK inhibitor | eIF4E-4G inh | p97 inhibitor | Hck-Nef confirm
Cc1ccc(NCc2nnc(SCC(=O)NNC(=O)Cc3ccccc3)n2C)cc1 | 14.5 | 23.9 | 3.3 | 1.0 | -6.5 | 3.5 | .
O=C1N/C(=N\N=C\c2ccc3ncccc3c2)SC1Cc1ccc(SC(F)F)cc1 (stereo not drawn) | . | 84.5* | 14.0 | 0.8 | 2.0 | 1.4 | +
CCOC(=O)C1C(c2cccc([N+](=O)[O-])c2)C2C(=O)NN=C2CC1(C)O (stereo not drawn) | 15.1 | 15.8 | -12.7 | -0.1 | 1.3 | 4.6 | .
CCN(CC)c1ccc2c(O)cc(=O)oc2c1 | 12.8 | 20.0 | -15.3 | 2.1 | 1.3 | 1.3 | .
COc1ccc(N=Cc2sc3ccccc3c2Cl)cc1 | . | 3.4 | 0.5 | 0.8 | 2.4 | 2.6 | .
CCOC(=O)Cc1c(C)nc2c(-c3ccc(OC)cc3)c(C)nn2c1C | . | -13.4 | -5.8 | 0.1 | 0.6 | 0.7 | .
CCOc1cc(/C=C2\SC(=S)N(C(C(=O)O)c3ccccc3)C2=O)ccc1O (stereo not drawn) | 21.5 | 62.7* | 18.2 | -0.8 | 6.2 | -11.5 | i
CCOC(=O)c1ccc2ncc(C(=O)OCC)c(Nc3ccc(N4CCOCC4)cc3)c2c1 | 3.9 | 72.9* | -4.6 | -0.5 | -5.3 | 1.2 | +
Nc1cccc2c1C(=O)N(CC(=O)NC13CC4CC(CC(C4)C1)C3)C2=O | 13.7 | 14.1 | -15.1 | 1.1 | 4.1 | 2.4 | .
COc1ccc(-c2cc(-c3ccco3)[nH]c(=O)c2C#N)cc1OC | 0.6 | 53.4* | 9.5 | 0.2 | -0.4 | 6.7 | i
Cc1ccc(O)c(-c2cc(-c3ccccc3C)[nH]n2)c1 | . | 51.7* | -0.7 | -0.1 | 4.2 | -3.7 | +
CCCCOC(=O)C(C)Nc1n[nH]c(=S)[nH]c1=O (stereo not drawn) | . | 0.5 | 2.3 | 0.3 | 0.4 | 1.0 | .
NC(=S)N/N=C/c1coc2ccc(Br)cc2c1=O | 23.8 | 73.3* | 56.6 | 0.5 | 6.7 | 4.2 | +
CCSc1nc2c(cnn2-c2ccccc2)c(=O)n1N | 11.6 | 58.9* | 3.5 | 0.9 | 3.9 | 3.0 | +
CCNC(=O)c1c(NC(=O)c2cc(-c3cc(C)ccc3O)n[nH]2)sc2c1CCCC2 | 9.2 | 99.9* | 45.1 | 1.1 | 9.6 | 3.4 | i
Cc1cc(C)cc(NC(=O)c2ccc(CSc3nnc(C)s3)cc2)c1 | . | 100.6* | -0.9 | -0.2 | -0.7 | -4.4 | i
O=C(CSc1ncnc2c1oc1ccccc12)Nc1cccc(Cl)c1 | . | 50.6* | -8.8 | 0.5 | -124.5 | 3.5 | i
O=C(NCc1cccnc1)Nc1ccc(F)cc1F | . | 8.3 | 87.4* | 0.0 | 4.2 | 2.0 | .
Cc1c(C(=O)Nc2ccccc2)cn2c(nc3ccccc32)c1C#N | 0.4 | 3.1 | 5.7 | -0.1 | 0.7 | 4.0 | .
COc1ccc(-c2n[nH]c(=S)n2-c2cc(OC)ccc2OC)cc1 | 10.2 | 2.4 | -4.5 | 1.4 | -7.9 | 3.8 | .
COc1ccc2nc(-n3c(O)c(C4=c5ccccc5=NC4=O)[nH]c3=S)sc2c1 | 28.8 | 102.5* | 96.4*[fluorescence artefact?] | 0.0 | 51.8*[fluorescence artefact?] | -4.3 | +
CCN(CC)c1ccc(/C=C2\C(=O)c3ccc(C(=O)O)cc3C2=O)cc1 | 12.0 | 64.1* | 3.8 | 0.7 | 23.1 | 2.5 | i
O=c1/c(=C/c2ccccn2)sc2n1CN(c1ccccc1)CN=2 | . | -2.5 | -12.9 | 1.5 | -9.8 | 7.5 | .
